Results reported in ChEMBL document CHEMBL2321694, “Novel 3-hydroxy vinylboronates influence sphingolipid metabolism, cause apoptosis in Jurkat cells and prevent tumor development in nude mice” (Bioorg Med Chem Lett, 2013).
Active and inactive are the calls of the source. The calls are words filed in the database; no cut-off is given here.

Assays:
ARH-77 = test: Cytotoxicity against human ARH77 cells assessed as cell survival after 72 hrs by MTT assay; format: functional, cell-based
Procedure, shortened: (§1)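 Cells at 1 × 10^6 cells/ml were plated in RPMI 1640 without FCS; adherent lines (HT-29, ARH-77, Melanoma-624) were left overnight to attach first. Compound was added and MTT read after 72 h incubation at 37 °C, 5% CO2; IC50 derived.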

HT-29 [1] = test: Cytotoxicity against human HT-29 cells assessed as cell survival after 72 hrs by MTT assay; format: functional, cell-based; procedure, shortened: as §1
Jurkat [2] = test: Cell cycle arrest at human Jurkat cells assessed as accumulation at sub G1 phase at 20 to 50 uM after 24 hrs by propidium iodide staining-based FACS flow cytometric analysis; format: functional; conditions: 100 uM, in the assay text read “100 uM” for “20 to 50 uM”
Procedure, shortened: (§2)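 Jurkat cells at 1 × 10^6 cells/ml were exposed to compound or vehicle (0.2% DMSO) for 24 h. They were then fixed in cold 70% ethanol, and RNAse (50 μg/ml) and PI were added in PBS. Cell-cycle distribution, including sub-G1, was read by flow cytometry. Data are mean ± s.d., with t test versus naïve control.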

Jurkat [3] = test: Cytotoxicity against human Jurkat cells assessed as cell survival after 72 hrs by MTT assay; format: functional, cell-based; procedure, shortened: as §1
[4] = Cytotoxicity against human Melanoma-624 cells assessed as cell survival after 72 hrs by MTT assay; format: functional, cell-based; conditions: Homo sapiens, 624, 72 h; procedure, shortened: as §1
Jurkat [5] = test: Cytotoxicity against human Jurkat cells assessed as cell survival after 72 hrs by MTT assay in presence of 10% FCS; format: functional, cell-based
Procedure, shortened: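 Jurkat MTT viability run in RPMI 1640 with 10% FCS, 72 h incubation with compound at 37 °C, 5% CO2; IC50 derived.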

Jurkat [6] = test: Cell cycle arrest at human Jurkat cells assessed as accumulation at sub G1 phase at 100 uM after 24 hrs by propidium iodide staining-based FACS flow cytometric analysis relative to control; format: functional; procedure, shortened: as §2
HT-29 [7] = test: Antitumor activity against human HT-29 cells xenografted in nude mouse assessed as tumor growth inhibition at 50 mg/kg, ip measured after 33 days; format: functional, organism-based; parameters: dose 50 mg/kg
Procedure, shortened: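 Female nude mice 5–6 weeks old (SPF, ~22 °C, 12-h light–dark) injected sc with 1 × 10^6 HT-29 cells, randomized same day to 50 mg/kg (n=5) or vehicle cremophor/ethanol/water (10:10:80) (n=6). Once-daily ip injections for 3 weeks (15 injections), then 4 weeks follow-up; read-out was percentage of tumor-free mice over time.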

HT-29 [8] = test: Antitumor activity against human HT-29 cells xenografted in nude mouse assessed as tumor growth inhibition at 50 mg/kg, ip measured up to day 33; format: functional, organism-based; parameters: dose 50 mg/kg
Jurkat [9] = test: Reduction of sphingomyelin synthesis in fluorescent Bodipy-12-ceramide-treated human Jurkat cells administered 30 mins prior to Bodipy-12-ceramide addition measured after 72 hrs by HPLC analysis in presence of 10% FCS; format: functional, cell-based
Procedure, shortened: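 Jurkat cells (0.75 × 10^6 cells/ml) in medium with 10% FCS received compound or vehicle (0.1% DMSO); 30 min later 0.25 μM Bodipy-12-ceramide was added. After 72 h, lipids were extracted with dichloromethane/methanol, and ceramide and sphingomyelin percentages were quantified by C18 HPLC with fluorescence detection (Ex 505, Em 530 nm). Mean ± s.d., t test versus vehicle.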

Mus musculus = test: Toxicity in nude mouse xenografted with human HT-29 cells assessed as adverse effect at 50 mg/kg, ip up to day 50; format: organism-based; parameters: dose 50 mg/kg, route intraperitoneal; conditions: in vivo
Procedure, shortened: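 HT-29 xenograft (1 × 10^6 cells sc) in female nude mice dosed ip once daily for 3 weeks (15 injections) in cremophor/ethanol/water (10:10:80), followed to day 50; general health checked daily by weighing and clinical examination.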

Jurkat [10] = test: Induction of apoptosis in human Jurkat cells assessed as increase in apoptotic cells at 100 uM after 24 hrs by annexin V-propidium iodide staining-based FACS flow cytometric analysis (reference value: 11.99%); format: functional
[11] = Homo sapiens, ARH-77, 72 h, read-out: IC50
[12] = Homo sapiens, HT-29, 72 h, read-out: IC50

Compound | IC50 (ARH-77; [11]) | IC50 (HT-29 [1]; [12]) | further results
CCCCCCC(C)(O)/C(=C/B1OC(C)(C)C(C)(C)O1)CCC (stereo unspecified) | 33.9 µM | 57.2 µM | –
CCC/C(=C\B1OC(C)(C)C(C)(C)O1)C(O)c1ccccc1 (stereo unspecified) | – | > 100 µM | IC50 (ARH-77; arh-77): Not Active
CCCCCCCC/C(=C\B1OC(C)(C)C(C)(C)O1)C(C)(O)CCCCCC (stereo unspecified) | 79.1 µM | > 100 µM | –
CCC/C(=C\B1OC(C)(C)C(C)(C)O1)C(O)(c1ccccc1)C1CC1 (stereo unspecified) | 55.2 µM | 83.9 µM | –
CCCCC/C(=C\B1OC(C)(C)C(C)(C)O1)C(O)(c1ccccc1)C1CC1 (stereo unspecified) | 10.4 µM | – | IC50 (HT-29 [1]; ht-29): Not Active
CCC/C(=C\B1OC(C)(C)C(C)(C)O1)C1(O)CCCc2ccccc21 (stereo unspecified) | 64.9 µM | 86.8 µM | –
CCCCC(C)(O)/C(=C/B1OC(C)(C)C(C)(C)O1)CCC (stereo unspecified) | 54.6 µM | 69.6 µM | –
CCCCCCCC/C(=C\B1OC(C)(C)C(C)(C)O1)C(O)(c1ccccc1)C1CC1 (stereo unspecified) | 6.36 µM | 18.3 µM | Activity (Jurkat [2]): Active; IC50 (Jurkat [3]): 16.3 µM; IC50 [4]: 32.3 µM; IC50 (Jurkat [5]): 84 µM; fold change (FC) (Jurkat [6]): >2; TGI (HT-29 [7]): inactive; TGI (HT-29 [8]): Active; Activity (Jurkat [9]): Dose-dependent effect; Activity (Mus musculus): Non-toxic; Activity (Jurkat [10]): 15.22%
